{"source": "paper PMC11656380", "about": "(ACS Omega, 2024)", "key": {"HPB-ALL cells": {"tested_on": "HPB-ALL cells", "test": "Proliferation, total cell count over 3 days", "format": "cell-based, human", "details": "15 μM DAPT, 100 μM Tat-Ram13 or 100 μM Tat-mRam13"}, "[1]": {"tested_on": "caspase-3 in CCRF-CEM cells", "test": "Western blot of caspase-3 cleavage", "format": "cell-based, human", "details": "100 μM Tat-Ram13 or 30 μM etoposide", "summary_of_the_method": "(§1)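 CCRF-CEM cells (1×10^6) were treated with 100 μM test peptide, or with etoposide, for the indicated time. Cells were washed in ice-cold PBS and lysed in RIPA buffer with protease inhibitors. Lysate (25 μg) was run on SDS-PAGE and blotted to PVDF, then blocked in 5% skim milk/PBS-0.1% Tween 20 for 30 min. Primary antibodies (1:1000; β-actin 1:10,000) were applied overnight at 4 °C, then HRP secondary for 1 h at 4 °C, with chemiluminescent detection.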"}, "PARP-1 in CCRF-CEM cells": {"tested_on": "PARP-1 in CCRF-CEM cells", "test": "Western blot of PARP-1 cleavage", "format": "cell-based, human", "details": "100 μM Tat-Ram13 or 30 μM etoposide", "summary_of_the_method": "as §1"}, "CCRF-CEM cells [2]": {"tested_on": "CCRF-CEM cells", "test": "Cell morphology, phase-contrast and DNA", "format": "cell-based, human", "details": "100 μM Tat-Ram13 or 30 μM etoposide, 24 h", "summary_of_the_method": "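Cells were seeded at 5×10^5 per well in glass-bottom dishes and incubated with or without test compound. They were then stained with Hoechst 33342 for 10 min and imaged by fluorescence or confocal microscopy.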"}, "CCRF-CEM cells [3]": {"tested_on": "CCRF-CEM cells", "test": "Time course of cell death, trypan blue exclusion assay", "format": "cell-based, human", "details": "up to 24 h", "summary_of_the_method": "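CCRF-CEM cells in complete RPMI-1640 (10% fetal calf serum, 5% CO2) were exposed to test peptide, control peptide or etoposide at the indicated concentrations, sampled over up to 24 h, and scored for viable cells by trypan blue exclusion.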"}, "CCRF-CEM cells [4]": {"tested_on": "CCRF-CEM cells", "test": "HMGB1 release, Western blot", "format": "cell-based, human", "details": "Western blot of supernatant and pellet, etoposide 24 h"}, "[5]": {"tested_on": "interactions between NICD and CSL", "details": "human cell lysates; cited from earlier work"}, "CCRF-CEM cells [6]": {"tested_on": "CCRF-CEM cells", "test": "WST-8 cell viability assay", "format": "cell-based, human", "details": "CCRF-CEM (Figure 7B)", "summary_of_the_method": "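Cells at 5×10^4 cells/100 μL in complete medium (RPMI-1640, 10% fetal calf serum, 10 U/mL penicillin G, 10 μg/mL streptomycin) were exposed to various concentrations of test peptide in a 5% CO2 incubator for 24 h. WST-8 was added, and absorbance at 450 nm was read 1–2 h later. Viability was relative to an HBSS-added control (100%). Data are means ± SD.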"}}, "note": "Entries after “also recorded” stand apart in the source; their conditions may differ."}
{"molecule": "C[C@H](NC(=O)Cc1cc(F)cc(F)c1)C(=O)N[C@H](C(=O)OC(C)(C)C)c1ccccc1", "note": "[DAPT]", "values": [{"measurement": "cell proliferation (total cell count)", "setting": "HPB-ALL cells", "result": "significant reduction in proliferation"}]}
{"molecule": "COc1cc([C@@H]2c3cc4c(cc3[C@@H](O[C@@H]3O[C@@H]5CO[C@@H](C)O[C@H]5[C@H](O)[C@H]3O)[C@H]3COC(=O)[C@H]23)OCO4)cc(OC)c1O", "note": "[etoposide]", "values": [{"measurement": "caspase-3 cleavage", "setting": "[1]", "result": "did produce the cleaved fragment"}, {"measurement": "cleavage of PARP-1 fragments (89 kDa)", "setting": "PARP-1 in CCRF-CEM cells", "result": "as etoposide did"}, {"measurement": "cell morphology", "setting": "CCRF-CEM cells [2]", "result": "membrane blebbing and DNA fragmentation"}, {"measurement": "time course of cell death", "setting": "CCRF-CEM cells [3]", "result": "occurred more slowly"}, {"measurement": "HMGB1 release into the culture supernatant", "setting": "CCRF-CEM cells [4]", "result": "released very little HMGB1"}]}
{"molecule": "RRQHGQLWFPEGF [Ram13]", "values": [{"measurement": "disruption of NICD-CSL interaction", "setting": "[5]", "result": "effectively disrupted interactions between NICD and CSL"}, {"measurement": "cytotoxicity, role of the cell-penetrating part", "setting": "CCRF-CEM cells [6]", "result": "inactive; also recorded: lost its cytotoxicity"}]}
